From ChEMBL document CHEMBL1154876, “Synthesis and antimicrobial studies on novel sulfonamides containing 4-azidomethyl coumarin” (2010)
In brackets after ≈: the same amount, converted by molar mass.

Legend:
Assay type in all cases: functional
[1] = system: Enterococcus faecalis; experiment: Antibacterial activity against Streptococcus faecalis MTCC 3382 after 18 hrs by broth microdilution method; conditions: MTCC 3382, 18 h
[2] = system: Staphylococcus aureus; experiment: Antibacterial activity against Staphylococcus aureus MTCC 3160 after 18 hrs by broth microdilution method; conditions: MTCC 3160, 18 h
[3] = system: Bacillus subtilis; experiment: Antibacterial activity against Bacillus subtilis MTCC 297 after 18 hrs by broth microdilution method; conditions: MTCC 297, 18 h
[4] = system: Pseudomonas aeruginosa; experiment: Antibacterial activity against Pseudomonas aeruginosa MTCC 1034 after 18 hrs by broth microdilution method; conditions: MTCC 1034, 18 h
[5] = system: Klebsiella pneumoniae; experiment: Antibacterial activity against Klebsiella pneumoniae MTCC 3384 after 18 hrs by broth microdilution method; conditions: MTCC 3384, 18 h
[6] = system: Escherichia coli; experiment: Antibacterial activity against Escherichia coli MTCC 1089 after 18 hrs by broth microdilution method; conditions: MTCC 1089, 18 h
[7] = system: Candida albicans; experiment: Antifungal activity against Candida albicans after 48 to 72 hrs by broth microdilution method
Method in brief: (§1)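 Test compounds were prepared as 10 mg/ml DMSO stocks and serially diluted twofold in Sabouraud's dextrose broth over 500, 250, 125, 62.5, 31.25, 16, 8, 4, 2 and 1, alongside fluconazole as reference. Plates were inoculated with 1–5 × 10⁴ cfu/ml and held at 25 °C for 48–72 h. The MIC was the lowest concentration showing no visible growth.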

[8] = system: Aspergillus fumigatus; experiment: Antifungal activity against Aspergillus fumigatus after 48 to 72 hrs by broth microdilution method; method in brief: as §1
[9] = system: Aspergillus niger; experiment: Antifungal activity against Aspergillus niger after 48 to 72 hrs by broth microdilution method; method in brief: as §1
[10] = system: Penicillium chrysogenum; experiment: Antifungal activity against Penicillium chrysogenum after 48 to 72 hrs by broth microdilution method; method in brief: as §1
[11] = system: Mucor; experiment: Antifungal activity against Mucor fuscus after 48 to 72 hrs by broth micro dilution method; method in brief: as §1
[12] = system: Fusarium oxysporum; experiment: Antifungal activity against Fusarium oxysporum after 48 to 72 hrs by broth microdilution method; method in brief: as §1

Structure (SMILES)	MIC [1] [µg/mL]	MIC [2] [µg/mL]	MIC [3] [µg/mL]	MIC [4] [µg/mL]	MIC [5] [µg/mL]	MIC [6] [µg/mL]	MIC [7] [µg/mL]	MIC [8] [µg/mL]	MIC [9] [µg/mL]	MIC [10] [µg/mL]	MIC [11] [µg/mL]	MIC [12] [µg/mL]
Cc1ccc(NS(=O)(=O)c2cc3c(CN=[N+]=[N-])cc(=O)oc3cc2C)c([N+](=O)[O-])c1	1 (≈ 2.33 µM)	16 (≈ 37.3 µM)	250 (≈ 582 µM)	16 (≈ 37.3 µM)	4 (≈ 9.32 µM)	250 (≈ 582 µM)	16 (≈ 37.3 µM)	125 (≈ 291 µM)	31.2 (≈ 72.8 µM)	31.2 (≈ 72.8 µM)	62.5 (≈ 146 µM)	1 (≈ 2.33 µM)
Cc1cc2oc(=O)cc(CN=[N+]=[N-])c2cc1S(=O)(=O)Nc1ccc(Cl)cc1	4 (≈ 9.88 µM)	8 (≈ 19.8 µM)	16 (≈ 39.5 µM)	1 (≈ 2.47 µM)	1 (≈ 2.47 µM)	> 500	8 (≈ 19.8 µM)	125 (≈ 309 µM)	31.2 (≈ 77.2 µM)	16 (≈ 39.5 µM)	16 (≈ 39.5 µM)	1 (≈ 2.47 µM)
Cc1ccc(NS(=O)(=O)c2cc3c(CN=[N+]=[N-])cc(=O)oc3cc2C)c(C)c1	62.5 (≈ 157 µM)	16 (≈ 40.2 µM)	125 (≈ 314 µM)	4 (≈ 10 µM)	62.5 (≈ 157 µM)	> 500	8 (≈ 20.1 µM)	16 (≈ 40.2 µM)	4 (≈ 10 µM)	31.2 (≈ 78.4 µM)	16 (≈ 40.2 µM)	1 (≈ 2.51 µM)
Cc1cc2oc(=O)cc(CN=[N+]=[N-])c2cc1S(=O)(=O)Nc1cccc2ccccc12	2 (≈ 4.76 µM)	16 (≈ 38.1 µM)	> 500	8 (≈ 19 µM)	1 (≈ 2.38 µM)	> 500	8 (≈ 19 µM)	2 (≈ 4.76 µM)	1 (≈ 2.38 µM)	16 (≈ 38.1 µM)	31.2 (≈ 74.3 µM)	1 (≈ 2.38 µM)
COc1ccc(NS(=O)(=O)c2cc3c(CN=[N+]=[N-])cc(=O)oc3cc2C)cc1	1 (≈ 2.5 µM)	4 (≈ 9.99 µM)	> 500	8 (≈ 20 µM)	1 (≈ 2.5 µM)	250 (≈ 624 µM)	8 (≈ 20 µM)	2 (≈ 4.99 µM)	2 (≈ 4.99 µM)	250 (≈ 624 µM)	250 (≈ 624 µM)	1 (≈ 2.5 µM)
OC(Cn1cncn1)(Cn1cncn1)c1ccc(F)cc1F [FLUCONAZOLE]	–	–	–	–	–	–	8 (≈ 26.1 µM)	8 (≈ 26.1 µM)	8 (≈ 26.1 µM)	8 (≈ 26.1 µM)	8 (≈ 26.1 µM)	8 (≈ 26.1 µM)
Cc1cc2oc(=O)cc(CN=[N+]=[N-])c2cc1S(=O)(=O)Nc1ccc(Cl)cc1Cl	1 (≈ 2.28 µM)	31.2 (≈ 71.1 µM)	250 (≈ 569 µM)	2 (≈ 4.55 µM)	2 (≈ 4.55 µM)	> 500	8 (≈ 18.2 µM)	250 (≈ 569 µM)	250 (≈ 569 µM)	62.5 (≈ 142 µM)	16 (≈ 36.4 µM)	1 (≈ 2.28 µM)
Cc1cc2oc(=O)cc(CN=[N+]=[N-])c2cc1S(=O)(=O)Nc1ccccc1	31.2 (≈ 84.4 µM)	4 (≈ 10.8 µM)	31.2 (≈ 84.4 µM)	125 (≈ 337 µM)	125 (≈ 337 µM)	125 (≈ 337 µM)	16 (≈ 43.2 µM)	8 (≈ 21.6 µM)	8 (≈ 21.6 µM)	2 (≈ 5.4 µM)	4 (≈ 10.8 µM)	4 (≈ 10.8 µM)
Cc1cc2oc(=O)cc(CN=[N+]=[N-])c2cc1S(=O)(=O)Nc1cccc([N+](=O)[O-])c1	8 (≈ 19.3 µM)	4 (≈ 9.63 µM)	8 (≈ 19.3 µM)	125 (≈ 301 µM)	125 (≈ 301 µM)	125 (≈ 301 µM)	16 (≈ 38.5 µM)	8 (≈ 19.3 µM)	8 (≈ 19.3 µM)	2 (≈ 4.81 µM)	4 (≈ 9.63 µM)	2 (≈ 4.81 µM)
Cc1cc2oc(=O)cc(CBr)c2cc1S(=O)(=O)Cl	16 (≈ 45.5 µM)	16 (≈ 45.5 µM)	16 (≈ 45.5 µM)	125 (≈ 356 µM)	125 (≈ 356 µM)	125 (≈ 356 µM)	8 (≈ 22.8 µM)	4 (≈ 11.4 µM)	4 (≈ 11.4 µM)	1 (≈ 2.84 µM)	1 (≈ 2.84 µM)	1 (≈ 2.84 µM)
Cc1cc([N+](=O)[O-])ccc1NS(=O)(=O)c1cc2c(CN=[N+]=[N-])cc(=O)oc2cc1C	4 (≈ 9.32 µM)	16 (≈ 37.3 µM)	4 (≈ 9.32 µM)	125 (≈ 291 µM)	31.2 (≈ 72.8 µM)	125 (≈ 291 µM)	16 (≈ 37.3 µM)	8 (≈ 18.6 µM)	4 (≈ 9.32 µM)	2 (≈ 4.66 µM)	2 (≈ 4.66 µM)	2 (≈ 4.66 µM)
Cc1cc2oc(=O)cc(CN=[N+]=[N-])c2cc1S(=O)(=O)Nc1cccc(Cl)c1	8 (≈ 19.8 µM)	1 (≈ 2.47 µM)	16 (≈ 39.5 µM)	1 (≈ 2.47 µM)	4 (≈ 9.88 µM)	> 500	> 500	16 (≈ 39.5 µM)	31.2 (≈ 77.2 µM)	2 (≈ 4.94 µM)	> 500	1 (≈ 2.47 µM)
Cc1cc2oc(=O)cc(CN=[N+]=[N-])c2cc1S(=O)(=O)Nc1ccc(Cl)cc1[N+](=O)[O-]	4 (≈ 8.89 µM)	4 (≈ 8.89 µM)	250 (≈ 556 µM)	8 (≈ 17.8 µM)	16 (≈ 35.6 µM)	> 500	16 (≈ 35.6 µM)	> 500	62.5 (≈ 139 µM)	125 (≈ 278 µM)	8 (≈ 17.8 µM)	1 (≈ 2.22 µM)
